Experimental data from PMC3996483 (Scientific Reports, 2014).
“Also recorded” adds a separate entry of the source.

How the values were obtained:
[1] = biological target: T1, NS5A^33–202 domain 1, HCV genotype 1b (con1) (Hepatitis C virus genotype 1b, UniProt Q9WMX2); assay: MST binding assay, NS5A domain 1 residues 33–202
T1 sequence (Q9WMX2 2005-2174): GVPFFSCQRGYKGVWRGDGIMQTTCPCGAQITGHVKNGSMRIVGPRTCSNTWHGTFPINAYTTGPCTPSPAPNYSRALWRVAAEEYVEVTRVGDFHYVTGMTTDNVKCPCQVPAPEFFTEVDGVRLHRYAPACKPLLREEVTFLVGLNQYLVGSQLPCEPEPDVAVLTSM
How it was run: (§1)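 Recombinant HCV 1b (con1) NS5A was expressed with a 6-His/TEV tag, Ni- and size-exclusion purified, and the tag cleaved. Ligand: 16-step 2–4-fold dilutions. Capillaries were heated at 40% laser for 30 s, then cooled 5 s. Fnorm normalised to baseline and maximum; KD by mass-action fit; ≥3 replicates.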

[2] = biological target: T2, NS5A^26–202 domain 1, HCV genotype 1b (con1) (Hepatitis C virus genotype 1b, UniProt Q9WMX2); assay: MST binding assay, NS5A domain 1 residues 26–202
T2 sequence (Q9WMX2 1998-2174): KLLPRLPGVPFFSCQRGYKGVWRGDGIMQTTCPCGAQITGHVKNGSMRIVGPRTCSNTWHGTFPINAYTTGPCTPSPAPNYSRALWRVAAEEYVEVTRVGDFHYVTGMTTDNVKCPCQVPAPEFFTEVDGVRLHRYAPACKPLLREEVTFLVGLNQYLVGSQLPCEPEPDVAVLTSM
How it was run: as §1

[3] = biological target: T3, Y93H NS5A^33–202, HCV genotype 1b (con1) (Hepatitis C virus genotype 1b, UniProt Q9WMX2, Y2065H); assay: MST binding assay, Y93H resistance mutant
T3 sequence (Q9WMX2 2005-2174 Y2065H): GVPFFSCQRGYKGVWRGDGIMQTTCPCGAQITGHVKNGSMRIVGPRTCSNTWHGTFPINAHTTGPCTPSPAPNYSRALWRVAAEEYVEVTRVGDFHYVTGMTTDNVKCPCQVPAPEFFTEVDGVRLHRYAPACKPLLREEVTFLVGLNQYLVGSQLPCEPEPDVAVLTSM

[4] = tested on: Y93H NS5A^33–202, HCV genotype 1b (con1); assay: MST binding assay, Y93H resistance mutant; parameters: species or system Hepatitis C virus; settings: MST in vitro assay, Y93H NS5A^33–202 vs NS5A^33–202
[5] = biological target: T4, L31V NS5A^26–202, HCV genotype 1b (con1) (Hepatitis C virus genotype 1b, UniProt Q9WMX2, L2003V); assay: MST binding assay, L31V resistance mutant
T4 sequence (Q9WMX2 1998-2174 L2003V): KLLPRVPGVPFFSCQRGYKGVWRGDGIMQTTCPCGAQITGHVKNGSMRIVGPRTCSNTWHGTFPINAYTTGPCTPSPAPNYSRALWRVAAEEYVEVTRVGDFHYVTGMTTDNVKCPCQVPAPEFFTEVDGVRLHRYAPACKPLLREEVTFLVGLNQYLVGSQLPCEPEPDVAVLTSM

Solubility = assay type: physicochemical; settings: pH 7, aqueous buffer
[6] = biological target: T1, NS5A^33–202 domain 1, HCV genotype 1b (con1); assay: SEC-MALLS analysis of NS5A oligomerisation state; settings: NS5A^33–202 alone 39 ± 5 kDa (dimer), dimerisation state not affected
How it was run: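 Multi-angle laser light scattering was run in batch mode (0.1 ml/min) and after size-exclusion (0.35 ml/min). Protein was run at 0.3–4 mg/ml with refractive-index detection and dn/dc 0.185; BSA served as control. Weight-average molar mass was taken from all points.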

[7] = tested on: HCV replicon (NS5A genotypes and subtypes); settings: cited from earlier work
HCV genotype 1a = settings: cited from earlier work
HCV genotype 2a (J6) = settings: cited from earlier work
HCV genotype 3a (S52) = settings: cited from earlier work
HCV genotype 1b (con1) = settings: cited from earlier work
SEC-MALS = biological target: the molecule itself; assay: SEC-MALS

COC(=O)N[C@H](C(=O)N1CCC[C@H]1c1nc(-c2ccc(-c3ccc(-c4c[nH]c([C@@H]5CCCN5C(=O)[C@@H](NC(=O)OC)C(C)C)n4)cc3)cc2)c[nH]1)C(C)C [BMS-790052, daclatasvir]
Kd [1]: 8 ± 3 nM | Compound binding after incubation of NS5A with excess 5rU ([1]; MST, NS5A^33–202 incubated with 100-fold excess 5rU prior to adding compound): eliminated binding | Kd [2]: 210 ± 46 nM | Kd [3]: > 500 nM | decrease in KD (binding), Y93H versus wild type [4]: > 50 fold | KD / binding (in words) [5]: did not show any detectable binding; also recorded: no detectable binding | solubility (Solubility): < 1.6 µg/mL | average molecular weight of NS5A^33–202 after addition of substance [6]: 41 ± 7 kDa | resistance conferred by L31V/M/F mutations ([7]; NS5A L31V/M/F): 23- to 3,350 fold | resistance conferred by Y93H/N/C mutations ([7]; NS5A Y93H/N/C): 19- to 47,000 fold | EC50 ([7]; replicon, most genotypes and subtypes): 0.002 to 0.15 nM | decrease in EC50 by Y93H/C resistance mutation (HCV genotype 1a; genotype 1a (H77), Y93H/C): 220 fold | EC50 (HCV genotype 1a; replicon, genotype 1a (J1)): 1.1 nM | decrease in EC50 by Y93H/C resistance mutation (HCV genotype 2a (J6); Y93H/C): 143 fold | EC50 (HCV genotype 2a (J6); replicon): 14 nM | decrease in EC50 by Y93H/C resistance mutation (HCV genotype 3a (S52); Y93H/C): 2,111 fold | EC50 (HCV genotype 3a (S52); replicon): 0.9 nM | resistance conferred by L31V mutation (HCV genotype 1b (con1); replicon assays, L31V): 23 fold | decrease in EC50 by Y93H/C resistance mutation (HCV genotype 1b (con1); replicon, Y93H/C): ~ 5 fold

B1: HCV genotype 1b (con1) NS5A domain 1, residues 33–202 (domain or fragment, Hepatitis C virus genotype 1b (con1), UniProt Q9WMX2 2005-2174, looked up)
chain: GVPFFSCQRGYKGVWRGDGIMQTTCPCGAQITGHVKNGSMRIVGPRTCSNTWHGTFPINAYTTGPCTPSPAPNYSRALWRVAAEEYVEVTRVGDFHYVTGMTTDNVKCPCQVPAPEFFTEVDGVRLHRYAPACKPLLREEVTFLVGLNQYLVGSQLPCEPEPDVAVLTSM
stoichiometry N (SEC-MALS): 2
